From ChEMBL document CHEMBL2034946, “Synthesis and biological evaluation of cyclic sulfamide derivatives as 11β-hydroxysteroid dehydrogenase 1 inhibitors” (ACS Med Chem Lett, 2012)
pIC50: −log10 of the molar value. ≈ marks a conversion by molar mass, not a printed value.

Columns and labels:
[1] = target: 11-beta-hydroxysteroid dehydrogenase 1 (Mus musculus, UniProt P50172); test: Inhibition of mouse 11beta-HSD1 expressed in CHO-K1 cells using cortisone as substrate after 3 hrs by HTRF assay; assay type: cell-based
Sequence of 11-beta-hydroxysteroid dehydrogenase 1 (Mus musculus, UniProt P50172) (P50172 whole entry): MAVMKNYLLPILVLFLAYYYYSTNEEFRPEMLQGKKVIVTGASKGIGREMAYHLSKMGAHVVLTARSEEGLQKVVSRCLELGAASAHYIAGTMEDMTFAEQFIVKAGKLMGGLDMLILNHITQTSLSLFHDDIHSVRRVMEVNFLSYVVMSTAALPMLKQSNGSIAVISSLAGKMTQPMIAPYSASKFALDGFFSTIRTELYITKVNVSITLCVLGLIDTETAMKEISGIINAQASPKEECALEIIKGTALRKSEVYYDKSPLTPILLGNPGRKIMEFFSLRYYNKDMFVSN
Outline: (§1)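 Cells overexpressing human or mouse 11β-HSD1 incubated with cortisone plus compound for 3 h; cortisol measured by HTRF. IC50 fitted from concentration-dependent inhibition curves; means ± SEM of triplicate experiments.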

[2] = target: 11-beta-hydroxysteroid dehydrogenase 1 (Homo sapiens, UniProt P28845); test: Inhibition of human 11beta-HSD1 expressed in CHO-K1 cells using cortisone as substrate after 3 hrs by HTRF assay; assay type: cell-based; settings: for pIC50: read-out: IC50; outline: as §1
Sequence of 11-beta-hydroxysteroid dehydrogenase 1 (Homo sapiens, UniProt P28845) (P28845 whole entry): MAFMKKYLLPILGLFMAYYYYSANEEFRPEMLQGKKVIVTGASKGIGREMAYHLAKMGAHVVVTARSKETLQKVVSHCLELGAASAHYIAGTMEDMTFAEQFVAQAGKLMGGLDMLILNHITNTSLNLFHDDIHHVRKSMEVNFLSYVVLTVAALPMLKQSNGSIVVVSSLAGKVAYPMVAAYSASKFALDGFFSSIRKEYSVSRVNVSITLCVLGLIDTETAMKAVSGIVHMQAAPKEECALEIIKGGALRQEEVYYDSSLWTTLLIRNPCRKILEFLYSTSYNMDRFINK

[3] = test system: Mus musculus; test: Ex-vivo inhibition of 11betaHSD1 in C57BL/6 mouse liver at 20 mg/kg, po after 2 hrs by ELISA; assay type: functional; settings: C57BL/6, Liver
Outline: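 Normal mice given 20 mpk orally; liver tissue taken 2 h after dosing and 11β-HSD1 activity measured ex vivo as % inhibition relative to vehicle.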

[4] = Metabolic stability in rat liver microsomes assessed as compound remaining after 30 mins; assay type: ADME, Microsome; settings: read-out: Stability
Outline: (§2)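 Human and rat liver microsomes incubated with compound for 30 min; stability reported as percent parent compound remaining.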

[5] = Metabolic stability in human liver microsomes assessed as compound remaining after 30 mins; assay type: ADME, Microsome; settings: read-out: Stability; outline: as §2
[6] = test system: Mus musculus; test: Ex-vivo inhibition of 11betaHSD1 in C57BL/6 mouse fat at 20 mg/kg, po after 2 hrs by ELISA; assay type: functional; settings: C57BL/6, 2 h
Outline: (§3)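 Normal mice dosed orally (1, 5, 10 or 20 mpk); 11β-HSD1 activity in fat tissue measured ex vivo 2 h post-dose.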

[7] = target: T1, 11-beta-hydroxysteroid dehydrogenase type 2 (Homo sapiens) (UniProt P80365); test: Inhibition of human 11beta-HSD2 expressed in HEK293 cells using […] as substrate at 10 uM after 24 hrs by HTRF assay; assay type: cell-based
T1 sequence (whole entry): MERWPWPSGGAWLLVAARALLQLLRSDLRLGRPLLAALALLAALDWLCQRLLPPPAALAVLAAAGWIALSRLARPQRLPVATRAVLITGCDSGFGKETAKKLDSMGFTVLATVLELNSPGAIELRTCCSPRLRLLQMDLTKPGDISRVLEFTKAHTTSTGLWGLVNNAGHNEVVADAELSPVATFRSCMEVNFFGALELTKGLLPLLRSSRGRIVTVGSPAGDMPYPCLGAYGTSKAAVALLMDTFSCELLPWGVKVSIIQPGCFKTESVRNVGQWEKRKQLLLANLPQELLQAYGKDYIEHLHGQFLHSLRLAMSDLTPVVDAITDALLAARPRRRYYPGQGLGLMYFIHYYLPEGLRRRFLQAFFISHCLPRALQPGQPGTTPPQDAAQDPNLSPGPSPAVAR

[8] = Terminal elimination half life in Sprague-Dawley rat at 10 mg/kg, po; assay type: ADME, organism-based; set-up: dose 10 mg/kg, route oral; settings: in vivo, read-out: beta t1/2 (converted)
[9] = Cmax in cynomolgus monkey at 10 mg/kg, po; assay type: ADME, organism-based, Macaca fascicularis; set-up: dose 10 mg/kg, route oral; settings: in vivo
[10] = target: Cytochrome P450 2C9 (Homo sapiens, UniProt P11712); test: Inhibition of CYP2C9; assay type: ADME
Sequence of Cytochrome P450 2C9 (P11712 whole entry): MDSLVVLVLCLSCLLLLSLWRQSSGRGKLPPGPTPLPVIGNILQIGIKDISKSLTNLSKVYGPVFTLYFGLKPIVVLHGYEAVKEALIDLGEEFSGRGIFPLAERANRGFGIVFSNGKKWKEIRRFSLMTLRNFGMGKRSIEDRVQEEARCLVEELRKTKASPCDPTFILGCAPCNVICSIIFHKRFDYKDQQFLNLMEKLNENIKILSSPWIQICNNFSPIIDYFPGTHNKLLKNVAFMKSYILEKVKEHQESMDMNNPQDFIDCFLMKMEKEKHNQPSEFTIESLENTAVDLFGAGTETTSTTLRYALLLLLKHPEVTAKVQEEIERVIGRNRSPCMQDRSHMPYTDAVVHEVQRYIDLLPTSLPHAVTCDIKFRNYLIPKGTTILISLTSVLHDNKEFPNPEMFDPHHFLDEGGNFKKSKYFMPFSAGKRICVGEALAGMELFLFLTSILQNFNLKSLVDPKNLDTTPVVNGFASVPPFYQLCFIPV

[11] = test system: Mus musculus; test: Ex-vivo inhibition of 11betaHSD1 in C57BL/6 mouse fat at 10 mg/kg, po after 2 hrs by ELISA; assay type: functional; settings: C57BL/6, 2 h; outline: as §3
[12] = AUC in Sprague-Dawley rat at 10 mg/kg, po; assay type: ADME, organism-based; set-up: dose 10 mg/kg, route oral; settings: plasma
[13] = Terminal elimination half life in cynomolgus monkey at 10 mg/kg, po; assay type: ADME, organism-based, Macaca fascicularis; set-up: dose 10 mg/kg, route oral; settings: in vivo, read-out: beta t1/2 (converted)
[14] = test system: Cynomolgus monkey; test: Ex-vivo inhibition of 11beta-HSD1 in cynomolgus monkey inguinal fat at 10 mg/kg, po after 2 hrs by ELISA; assay type: functional; settings: Macaca fascicularis
Outline: (§4)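 Cynomolgus monkeys dosed orally at 10 mpk; 11β-HSD1 activity measured ex vivo in shoulder, inguinal and abdominal cavity fat at 2 h. Means, n = 2 monkeys per group, versus vehicle.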

[15] = target: Cytochrome P450 3A4 (Homo sapiens, UniProt P08684); test: Inhibition of CYP3A4 incubated for 20 mins prior to substrate addition measured after 20 mins by fluorimetric assay; assay type: ADME
Sequence of Cytochrome P450 3A4 (P08684 whole entry): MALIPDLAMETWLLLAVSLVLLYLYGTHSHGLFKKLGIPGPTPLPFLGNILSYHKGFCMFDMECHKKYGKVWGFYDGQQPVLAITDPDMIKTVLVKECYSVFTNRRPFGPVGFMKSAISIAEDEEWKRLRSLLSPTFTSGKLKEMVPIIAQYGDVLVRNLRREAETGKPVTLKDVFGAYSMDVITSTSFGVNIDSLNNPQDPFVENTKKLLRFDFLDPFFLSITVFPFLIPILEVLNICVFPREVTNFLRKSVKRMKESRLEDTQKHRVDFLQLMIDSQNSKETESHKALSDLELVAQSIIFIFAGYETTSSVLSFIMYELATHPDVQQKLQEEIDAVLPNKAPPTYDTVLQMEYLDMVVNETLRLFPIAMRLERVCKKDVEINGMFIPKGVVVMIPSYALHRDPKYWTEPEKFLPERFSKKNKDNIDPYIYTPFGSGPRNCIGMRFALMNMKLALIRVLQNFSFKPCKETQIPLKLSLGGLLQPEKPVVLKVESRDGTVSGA

[16] = Oral bioavailability in Sprague-Dawley rat at 10 mg/kg; assay type: ADME, organism-based; settings: in vivo
[17] = test system: Mus musculus; test: Ex-vivo inhibition of 11betaHSD1 in C57BL/6 mouse fat at 5 mg/kg, po after 2 hrs by ELISA; assay type: functional; settings: C57BL/6, 2 h; outline: as §3
[18] = Aqueous solubility of the compound; assay type: physicochemical; settings: buffer
[19] = test system: Cynomolgus monkey; test: Ex-vivo inhibition of 11beta-HSD1 in cynomolgus monkey abdominal fat at 10 mg/kg, po after 2 hrs by ELISA; assay type: functional; settings: Macaca fascicularis, Abdomen; outline: as §4
[20] = AUC in cynomolgus monkey at 10 mg/kg, po; assay type: ADME, organism-based, Macaca fascicularis; set-up: dose 10 mg/kg, route oral; settings: plasma
[21] = target: Cytochrome P450 2C19 (Homo sapiens, UniProt P33261); test: Inhibition of CYP2C19 incubated for 20 mins prior to substrate addition measured after 20 mins by fluorimetric assay; assay type: ADME
Sequence of Cytochrome P450 2C19 (P33261 whole entry): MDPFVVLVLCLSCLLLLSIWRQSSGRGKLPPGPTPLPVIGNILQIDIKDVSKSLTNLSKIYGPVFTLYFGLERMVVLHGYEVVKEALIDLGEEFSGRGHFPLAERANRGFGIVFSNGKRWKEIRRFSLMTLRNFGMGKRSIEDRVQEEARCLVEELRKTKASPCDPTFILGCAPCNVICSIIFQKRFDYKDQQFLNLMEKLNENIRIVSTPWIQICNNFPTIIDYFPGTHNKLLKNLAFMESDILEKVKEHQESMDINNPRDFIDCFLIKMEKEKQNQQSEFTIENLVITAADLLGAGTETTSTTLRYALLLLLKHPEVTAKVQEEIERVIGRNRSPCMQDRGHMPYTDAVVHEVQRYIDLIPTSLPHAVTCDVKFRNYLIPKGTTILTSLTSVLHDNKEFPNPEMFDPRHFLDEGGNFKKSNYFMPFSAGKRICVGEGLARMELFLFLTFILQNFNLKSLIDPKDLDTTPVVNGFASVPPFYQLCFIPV

[22] = Cmax in Sprague-Dawley rat at 10 mg/kg, po; assay type: ADME, organism-based; set-up: dose 10 mg/kg, route oral; settings: in vivo
[23] = Metabolic stability in plasma at 10 uM after 30 mins; assay type: ADME, cell-free; settings: read-out: Stability
Outline: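 Compound incubated in plasma for 30 min; stability given as percent remaining.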

[24] = target: Cytochrome P450 2D6 (Homo sapiens, UniProt P10635); test: Inhibition of CYP2D6 incubated for 20 mins prior to substrate addition measured after 20 mins by fluorimetric assay; assay type: ADME
Sequence of Cytochrome P450 2D6 (P10635 whole entry): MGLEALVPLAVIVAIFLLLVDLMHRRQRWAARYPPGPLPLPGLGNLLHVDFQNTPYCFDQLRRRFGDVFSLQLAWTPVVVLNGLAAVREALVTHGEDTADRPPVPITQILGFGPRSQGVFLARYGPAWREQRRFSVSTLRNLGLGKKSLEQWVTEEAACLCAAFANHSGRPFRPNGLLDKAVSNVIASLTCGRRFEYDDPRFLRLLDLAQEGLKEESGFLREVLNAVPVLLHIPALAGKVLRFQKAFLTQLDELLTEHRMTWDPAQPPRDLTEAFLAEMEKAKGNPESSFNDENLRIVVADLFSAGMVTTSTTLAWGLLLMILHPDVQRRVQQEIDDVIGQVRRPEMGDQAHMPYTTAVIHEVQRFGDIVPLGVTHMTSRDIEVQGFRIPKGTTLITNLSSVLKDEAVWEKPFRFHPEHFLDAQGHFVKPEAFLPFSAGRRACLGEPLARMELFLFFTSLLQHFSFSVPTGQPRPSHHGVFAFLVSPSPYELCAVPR

[25] = Clearance in Sprague-Dawley rat at 10 mg/kg, po; assay type: ADME, organism-based; set-up: dose 10 mg/kg, route oral; settings: in vivo
[26] = target: T2, Cytochrome P450 1A2 (Homo sapiens, UniProt P05177); test: Inhibition of CYP1A2 incubated for 20 mins prior to substrate addition measured after 20 mins by fluorimetric assay; assay type: ADME
T2 sequence (P05177 whole entry): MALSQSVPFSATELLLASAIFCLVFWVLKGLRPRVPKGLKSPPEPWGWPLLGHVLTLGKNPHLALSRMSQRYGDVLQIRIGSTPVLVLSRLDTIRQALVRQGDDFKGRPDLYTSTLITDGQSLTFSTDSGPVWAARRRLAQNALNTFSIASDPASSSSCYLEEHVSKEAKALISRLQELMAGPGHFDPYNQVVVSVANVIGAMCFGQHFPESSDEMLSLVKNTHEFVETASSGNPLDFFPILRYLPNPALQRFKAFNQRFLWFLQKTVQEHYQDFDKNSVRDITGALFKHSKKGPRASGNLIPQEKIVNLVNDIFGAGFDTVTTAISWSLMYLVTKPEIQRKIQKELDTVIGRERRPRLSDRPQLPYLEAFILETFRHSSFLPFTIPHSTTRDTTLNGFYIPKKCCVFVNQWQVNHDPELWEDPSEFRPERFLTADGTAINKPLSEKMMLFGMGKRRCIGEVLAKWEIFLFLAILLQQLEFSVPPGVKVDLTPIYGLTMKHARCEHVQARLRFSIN

[27] = test system: Mus musculus; test: Ex-vivo inhibition of 11betaHSD1 in C57BL/6 mouse fat at 1 mg/kg, po after 2 hrs by ELISA; assay type: functional; settings: C57BL/6, 2 h; outline: as §3
[28] = test system: Mus musculus; test: Ex-vivo inhibition of 11betaHSD1 in po dosed C57BL/6 mouse fat after 2 hrs by ELISA; assay type: functional, organism-based; outline: as §3
[29] = test system: Cynomolgus monkey; test: Ex-vivo inhibition of 11beta-HSD1 in cynomolgus monkey shoulder fat at 10 mg/kg, po after 2 hrs by ELISA; assay type: functional; settings: Macaca fascicularis; outline: as §4

NC(=O)[C@]12CC3CC(C1)[C@@H](NC(=O)CN1CCCN(c4ccccc4F)S1(=O)=O)C(C3)C2
pIC50 [1]: 6.77 | pIC50 [2]: 7.85

CN(CC(=O)N[C@H]1C2CC3CC1C[C@](C(N)=O)(C3)C2)S(=O)(=O)N(C)c1c(Cl)cc(Cl)cc1Cl
inhibition in vivo at 20 mg/kg [3]: 57.8% | pIC50 [1]: 8.70 | pIC50 [2]: 9.00 | remaining at 0.5 h [4]: 7% | remaining at 0.5 h [5]: 21% | inhibition in vivo at 20 mg/kg [6]: 33.3%

O=C(CN1CCCN(CCc2ccccc2)S1(=O)=O)NC1C2CC3CC(C2)CC1C3 (stereo not given)
pIC50 [2]: 5.78

CC1CCN(c2c(Cl)cc(Cl)cc2Cl)S(=O)(=O)N1CC(=O)N[C@H]1C2CC3CC1C[C@](C(N)=O)(C3)C2 (mixture of isomers)
pIC50 [1]: 7.15 | pIC50 [2]: 9.00 | remaining at 0.5 h [4]: 70% | remaining at 0.5 h [5]: 94% | inhibition in vivo at 20 mg/kg [6]: 74.5%

NC(=O)[C@]12CC3CC(C1)[C@@H](NC(=O)CN1CCCCN(c4c(Cl)cc(Cl)cc4Cl)S1(=O)=O)C(C3)C2
inhibition in vivo at 20 mg/kg [3]: 51.4% | pIC50 [1]: 9.00 | pIC50 [2]: 9.00 | remaining at 0.5 h [4]: 26% | remaining at 0.5 h [5]: 40% | inhibition in vivo at 20 mg/kg [6]: 59.9%

C=C1CN(CC(=O)N[C@H]2C3CC4CC2C[C@](C(N)=O)(C4)C3)S(=O)(=O)N(c2c(Cl)cc(Cl)cc2Cl)C1
pIC50 [1]: 8.10 | pIC50 [2]: 7.85 | inhibition in vivo at 20 mg/kg [6]: 82.1%

NC(=O)[C@]12CC3CC(C1)[C@@H](NC(=O)CN1CCN(c4c(Cl)cc(Cl)cc4Cl)S1(=O)=O)C(C3)C2
pIC50 [1]: 6.39 | pIC50 [2]: 6.73

NC(=O)[C@]12CC3CC(C1)[C@@H](NC(=O)CN1CCCN(c4ccc(F)cc4)S1(=O)=O)C(C3)C2
pIC50 [1]: 4.81 | pIC50 [2]: 3.45

O=C(CN1CCCN(c2ccccc2)S1(=O)=O)NC12CC3CC(CC(C3)C1)C2
pIC50 [2]: 5.47

NC(=O)[C@]12CC3CC(C1)[C@@H](NC(=O)CN1CCCN(c4c(F)cc(F)cc4F)S1(=O)=O)C(C3)C2
pIC50 [1]: 6.80 | pIC50 [2]: 7.70

CC1(C)CN(CC(=O)N[C@H]2C3CC4CC2C[C@](C(N)=O)(C4)C3)S(=O)(=O)N(c2c(Cl)cc(Cl)cc2Cl)C1
pIC50 [1]: 7.59 | pIC50 [2]: 8.30 | inhibition in vivo at 20 mg/kg [6]: 29.9%

NC(=O)[C@]12CC3CC(C1)[C@@H](NC(=O)CN1CC4(CC4)CN(c4c(Cl)cc(Cl)cc4Cl)S1(=O)=O)C(C3)C2
pIC50 [1]: 7.64 | pIC50 [2]: 8.30 | inhibition in vivo at 20 mg/kg [6]: 39.6%

NC(=O)[C@]12CC3CC(C1)[C@@H](NC(=O)CN1CCCN(c4cccc(F)c4)S1(=O)=O)C(C3)C2
pIC50 [1]: 6.85 | pIC50 [2]: 7.30

CC1CN(CC(=O)N[C@H]2C3CC4CC2C[C@](C(N)=O)(C4)C3)S(=O)(=O)N(c2c(Cl)cc(Cl)cc2Cl)C1 (mixture of isomers)
inhibition [7]: 20% | half-life [8]: 3.8 h | Cmax [9]: 6.4 µg/mL | INH [10]: > 100 µM | inhibition in vivo at 10 mg/kg [11]: 90.7% | pIC50 [1]: 8.70 | AUC [12]: 15.7 µg·h/mL | half-life [13]: 3.4 h | inhibition in vivo at 10 mg/kg [14]: 83% | INH [15]: > 100 µM | pIC50 [2]: 9.00 | bioavailability [16]: 68.8% | inhibition in vivo at 5 mg/kg [17]: 90.4% | solubility [18]: 361 µM (≈ 204 µg/mL) | inhibition in vivo at 10 mg/kg [19]: 81% | AUC [20]: 35.6 µg·h/mL | INH [21]: > 100 µM | Cmax [22]: 3.1 µg/mL | remaining at 0.5 h, 10 µM [23]: 100% | remaining at 0.5 h [4]: 78% | INH [24]: > 100 µM | CL/F [25]: 0.7 L/h/kg | INH [26]: > 100 µM | remaining at 0.5 h [5]: 93% | inhibition in vivo at 1 mg/kg [27]: 76.6% | inhibition [28]: Dose-dependent effect | inhibition in vivo at 10 mg/kg [29]: 87% | inhibition in vivo at 20 mg/kg [6]: 95.9%

NC(=O)[C@]12CC3CC(C1)[C@@H](NC(=O)CN1CCCN(c4ccccc4)S1(=O)=O)C(C3)C2
pIC50 [1]: 6.68 | pIC50 [2]: 7.77

O=C(O)CN1CCCN(c2ccccc2)S1(=O)=O
IC50 ([2]; cho-k1): Not Active

NC(=O)[C@]12CC3CC(C1)[C@@H](NC(=O)CN1CCCN(c4c(Cl)cc(Cl)cc4Cl)S1(=O)=O)C(C3)C2
inhibition in vivo at 20 mg/kg [3]: 83.7% | pIC50 [1]: 8.40 | pIC50 [2]: 9.00 | remaining at 0.5 h [4]: 57% | remaining at 0.5 h [5]: 61% | inhibition in vivo at 20 mg/kg [6]: 92.1%
